Measurements: ChEMBL document CHEMBL1795344, “Design, synthesis and antitumor evaluation of phenyl N-mustard-quinazoline conjugates” (Bioorg Med Chem, 2011)
The source made the active and inactive calls. No cut-off for these calls is given here.

What was measured:
[1] = Cell cycle arrest in human H1299 cells assessed as accumulation at G1 phase at 20 uM after 24 hrs using propidium iodide staining by flow cytometry (reference value: 44.8 +/- 3%); type: functional, cell-based; conditions: NCI-H1299
Procedure, shortened: (§1)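 H1299 cells were exposed 24 h, then trypsinized, PBS-washed and fixed in ice-cold 70% ethanol for 30 min. They were stained with 4 μg/mL propidium iodide in PBS containing 1% Triton X-100 and 0.1 mg/mL RNase A. Cell-cycle distribution was read by flow cytometry.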

[2] = test system: Mus musculus; test: Toxicity in human PC3 cells xenografted athymic nude Swiss mouse assessed as mouse mortality at 55 mg/kg, iv every two days for six times; type: organism-based, PC-3; parameters: dose 55 mg/kg, route intravenous; conditions: in vivo
[3] = Cytotoxicity against human H1299 cells after 72 hrs by Alamar blue assay; type: functional, cell-based; conditions: NCI-H1299, 72 h
Procedure, shortened: (§2)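 H1299 and PC3 cells were exposed 72 h, then given Alamar blue for 6 h at 37 °C. Absorbance was read at 570 and 600 nm. IC50 came from median-effect analysis of dose-effect data at six or seven concentrations.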

[4] = Cell cycle arrest in human H1299 cells assessed as accumulation at G1 phase at 5 uM after 24 hrs using propidium iodide staining by flow cytometry (reference value: 44.8 +/- 3%); type: functional, cell-based; conditions: NCI-H1299; procedure, shortened: as §1
[5] = test system: Mus musculus; test: Toxicity in human MX1 cells xenografted athymic nude Swiss mouse assessed as body weight loss at 30 mg/kg, iv every two days for three times followed by 35 mg/kg, iv every two days for 5 times relative to control; type: organism-based; conditions: in vivo
[6] = test system: Mus musculus; test: Toxicity in human MX1 cells xenografted athymic nude Swiss mouse assessed as mouse mortality at 30 mg/kg, iv every two days for three times followed by 35 mg/kg, iv every two days for 5 times; type: organism-based; conditions: in vivo
[7] = test system: Nucleic Acid; test: Induction of pEGFP-N1 plasmid DNA interstrand cross-linking at 1 to 20 uM by alkaline agarose gel shift assay; type: nucleic-acid assay
Procedure, shortened: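 pEGFP-N1 plasmid DNA (1500 ng) was incubated with compound (1, 10, 20 μM) in 3 mM NaCl/1 mM sodium phosphate pH 7.4/1 mM EDTA for 2 h at 37 °C. It was then BamHI-linearized, ethanol-precipitated and denatured in 0.5 N NaOH-10 mM EDTA. Samples were run on a 0.8% alkaline agarose gel at 4 °C, 18 V for 22 h, stained with ethidium bromide.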

[8] = Cell cycle arrest in human H1299 cells assessed as accumulation at S phase at 10 uM after 24 hrs using propidium iodide staining by flow cytometry (reference value: 24.9 +/- 3.3%); type: functional, cell-based; conditions: NCI-H1299; procedure, shortened: as §1
[9] = Cell cycle arrest in human H1299 cells assessed as accumulation at sub G1 phase at 5 uM after 24 hrs using propidium iodide staining by flow cytometry (reference value: 8.8 +/- 6.9%); type: functional, cell-based; conditions: NCI-H1299; procedure, shortened: as §1
[10] = test system: MX1; test: Cytotoxicity against human MX1 cells after 72 hrs by SRB assay; type: functional, cell-based; conditions: MX1, 72 h
Procedure, shortened: (§3)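 MX-1 and HCT-116 solid tumor cells were exposed 72 h, with growth read by SRB staining on a microplate spectrophotometer. IC50 came from median-effect analysis of dose-effect data at six or seven concentrations.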

[11] = test system: PC-3; test: Cytotoxicity against human PC3 cells after 72 hrs by Alamar blue assay; type: functional, cell-based; conditions: PC-3, 72 h; procedure, shortened: as §2
[12] = Cell cycle arrest in human H1299 cells assessed as accumulation at G2/M phase at 10 uM after 24 hrs using propidium iodide staining by flow cytometry (reference value: 21.5 +/- 0.6%); type: functional, cell-based; conditions: NCI-H1299; procedure, shortened: as §1
[13] = Cell cycle arrest in human H1299 cells assessed as accumulation at S phase at 5 uM after 24 hrs using propidium iodide staining by flow cytometry (reference value: 24.9 +/- 3.3%); type: functional, cell-based; conditions: NCI-H1299; procedure, shortened: as §1
[14] = test system: CCRF-CEM; test: Cytotoxicity against human taxol-resistant CCRF-CEM cells after 72 hrs by XTT assay; type: functional, cell-based
Procedure, shortened: (§4)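 CCRF-CEM and its Taxol- and vinblastine-resistant sublines were incubated 72 h, then given phenazine methosulfate-XTT for 6 h at 37 °C. Absorbance was read at 450 and 630 nm. IC50 came from median-effect analysis of dose-effect data at six or seven concentrations.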

[15] = Cell cycle arrest in human H1299 cells assessed as accumulation at sub G1 phase at 10 uM after 24 hrs using propidium iodide staining by flow cytometry (reference value: 8.8 +/- 6.9%); type: functional, cell-based; conditions: NCI-H1299; procedure, shortened: as §1
[16] = test system: MX1; test: Antitumor activity against human MX1 cells xenografted in athymic nude Swiss mouse assessed as tumor growth inhibition at 30 mg/kg, iv every two days for three times followed by 35 mg/kg, iv every two days for 5 times relative to control; type: functional; parameters: scale not given: the % may be the effect or the level left
[17] = test system: HCT-116; test: Cytotoxicity against human HCT116 cells after 72 hrs by SRB assay; type: functional, cell-based; conditions: HCT-116, 72 h; procedure, shortened: as §3
[18] = test system: CCRF-CEM; test: Ratio of IC50 for human taxol-resistant CCRF-CEM cells to IC50 for human CCRF-CEM cells; type: functional
[19] = Cell cycle arrest in human H1299 cells assessed as accumulation at S phase at 20 uM after 24 hrs using propidium iodide staining by flow cytometry (reference value: 24.9 +/- 3.3%); type: functional, cell-based; conditions: NCI-H1299; procedure, shortened: as §1
[20] = Cell cycle arrest in human H1299 cells assessed as accumulation at G1 phase at 10 uM after 24 hrs using propidium iodide staining by flow cytometry (reference value: 44.8 +/- 3%); type: functional, cell-based; conditions: NCI-H1299; procedure, shortened: as §1
[21] = test system: CCRF-CEM; test: Ratio of IC50 for human vinblastine-resistant CCRF-CEM cells to IC50 for human CCRF-CEM cells; type: functional
[22] = Cell cycle arrest in human H1299 cells assessed as accumulation at sub G1 phase at 20 uM after 24 hrs using propidium iodide staining by flow cytometry (reference value: 8.8 +/- 6.9%); type: functional, cell-based; conditions: NCI-H1299; procedure, shortened: as §1
[23] = Cell cycle arrest in human H1299 cells assessed as accumulation at G2/M phase at 5 uM after 24 hrs using propidium iodide staining by flow cytometry (reference value: 21.5 +/- 0.6%); type: functional, cell-based; conditions: NCI-H1299; procedure, shortened: as §1
[24] = test system: CCRF-CEM; test: Cytotoxicity against human CCRF-CEM cells after 72 hrs by XTT assay; type: functional, cell-based; procedure, shortened: as §4
[25] = test system: CCRF-CEM; test: Cytotoxicity against human vinblastine-resistant CCRF-CEM cells after 72 hrs by XTT assay; type: functional, cell-based; procedure, shortened: as §4
[26] = Cell cycle arrest in human H1299 cells assessed as accumulation at G2/M phase at 20 uM after 24 hrs using propidium iodide staining by flow cytometry (reference value: 21.5 +/- 0.6%); type: functional, cell-based; conditions: NCI-H1299; procedure, shortened: as §1
[27] = test system: Mus musculus; test: Toxicity in human PC3 cells xenografted athymic nude Swiss mouse assessed as body weight loss at 55 mg/kg, iv every two days for six times relative to control; type: organism-based, PC-3; parameters: dose 55 mg/kg, route intravenous; conditions: in vivo
[28] = test system: PC-3; test: Anticancer activity against human PC3 cells xenografted in athymic nude Swiss mouse assessed as tumor growth inhibition at 55 mg/kg, iv every two days for six times relative to control; type: functional; parameters: scale not given: the % may be the effect or the level left

| SMILES | IC50 [3] | Activity [7] | IC50 [10] | IC50 [11] | IC50 [14] | IC50 [17] | Ratio IC50 [18] | Ratio IC50 [21] | IC50 [24] | IC50 [25] | also measured |
| --- | --- | --- | --- | --- | --- | --- | --- | --- | --- | --- | --- |
| O=C(Nc1ccc(N(CCCl)CCCl)cc1)Nc1ccc2ncnc(Nc3cccc(Cl)c3)c2c1 | 10.5 µM | Active | 7.84 µM | 10.4 µM | 4.56 µM | 7.46 µM | 2.75 | 1.96 | 1.66 µM | 3.26 µM | Activity [1]: 28.3%; Activity [2]: Non-toxic; Activity [4]: 30.5%; Activity [5]: 3%; Activity [6]: Non-toxic; Activity [8]: 28.5%; Activity [9]: 8.9%; Activity [12]: 29.3%; Activity [13]: 20.6%; Activity [15]: 7.5%; Activity [16]: 62%; Activity [19]: 23.5%; Activity [20]: 34.8%; Activity [22]: 35.3%; Activity [23]: 40%; Activity [26]: 12.9%; Activity [27]: 11%; Activity [28]: 27% |
| O=C(Nc1ccc(N(CCCl)CCCl)cc1)Nc1ccc2ncnc(Nc3cccc(F)c3)c2c1 |  |  | 10.1 µM |  | 3.46 µM | 9.62 µM | 1.38 | 1.7 | 2.51 µM | 4.28 µM |  |
| COc1cc(Nc2ncnc3ccc(NC(=O)Nc4ccc(N(CCCl)CCCl)cc4)cc23)cc(OC)c1OC | 10.3 µM |  | 4.02 µM | 11 µM | 12.3 µM | 2.24 µM | 32.42 | 64.5 | 0.38 µM | 24.5 µM |  |
| CC[C@]1(O)C[C@@H]2CN(CCc3c([nH]c4ccccc34)[C@@](C(=O)OC)(c3cc4c(cc3OC)N(C)[C@H]3[C@@](O)(C(=O)OC)[C@H](OC(C)=O)[C@]5(CC)C=CCN6CC[C@]43[C@@H]65)C2)C1 [VINBLASTINE] |  |  |  |  |  |  | 106.2 | 679.5 |  |  |  |
| O=C(Nc1ccc(N(CCCl)CCCl)cc1)Nc1ccc2ncnc(Nc3cccc(C(F)(F)F)c3)c2c1 |  |  | 5.3 µM |  | 4.57 µM | 5.97 µM | 1.15 | 1.17 | 3.97 µM | 4.68 µM |  |
| COc1cccc(Nc2ncnc3ccc(NC(=O)Nc4ccc(N(CCCl)CCCl)cc4)cc23)c1 | 8.79 µM |  | 2.59 µM | 9.44 µM | 3.58 µM | 2.44 µM | 2.71 | 2.56 | 1.32 µM | 3.38 µM |  |
| O=C(Nc1ccc(N(CCCl)CCCl)cc1)Nc1ccc2ncnc(Nc3ccc(F)cc3)c2c1 | 11.6 µM | Active | 3.43 µM | 8.24 µM | 3.16 µM | 3.18 µM | 4.27 | 1.67 | 0.74 µM | 1.24 µM |  |
| C#Cc1cccc(Nc2ncnc3ccc(NC(=O)Nc4ccc(N(CCCl)CCCl)cc4)cc23)c1 |  |  | 6.27 µM |  | 2.29 µM | 3.47 µM | 4.58 | 4.66 | 0.5 µM | 2.33 µM |  |
| COc1ccc(Nc2ncnc3ccc(NC(=O)Nc4ccc(N(CCCl)CCCl)cc4)cc23)cc1Cl | 6.94 µM | Active | 5.51 µM | 8.02 µM | 3.34 µM | 5.27 µM | 4.17 | 4.68 | 0.8 µM | 3.75 µM |  |
